{"source": "ChEMBL document CHEMBL2346664", "about": "“Synthesis, characterization and in vitro anticancer evaluation of novel 1,2,4-triazolin-3-one derivatives” (2013)", "key": {"HOP-92 [1]": {"test_system": "HOP-92", "assay": "Growth inhibition of human HOP92 cells assessed as cell growth at 10 '-5 M after 48 hrs by sulforhodamine B assay", "assay_type": "functional", "settings": "HOP-92, 48 h, read-out: Activity"}, "HL-60(TB)": {"test_system": "HL-60(TB)", "assay": "Growth inhibition of human HL-60(TB) cells assessed as cell growth at 10 '-5 M after 48 hrs by sulforhodamine B assay", "assay_type": "functional", "settings": "HL-60, 48 h, read-out: Activity", "outline": "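Five-dose NCI protocol with final concentrations of 0.01–100 µM and drug diluted from a DMSO stock (400× the top concentration) in medium with gentamicin. Cells were pre-incubated 24 h, then exposed 48 h at 37 °C. Suspension cells were fixed with 16% final TCA, SRB-stained and read at 515 nm. Percentage growth at each level was [(Ti−Tz)/(C−Tz)]×100, or [(Ti−Tz)/Tz]×100 when Ti < Tz.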"}, "MCF7": {"test_system": "MCF7", "assay": "Growth inhibition of human MCF7 cells assessed as cell growth at 10 '-6 M after 48 hrs by sulforhodamine B assay", "assay_type": "functional", "settings": "MCF7, 48 h, read-out: Activity"}, "DU-145": {"test_system": "DU-145", "assay": "Growth inhibition of human DU145 cells assessed as cell growth at 10 '-6 M after 48 hrs by sulforhodamine B assay", "assay_type": "functional", "settings": "DU-145, 48 h, read-out: Activity"}, "OVCAR-8": {"test_system": "OVCAR-8", "assay": "Growth inhibition of human OVCAR8 cells assessed as cell growth at 10 '-6 M after 48 hrs by sulforhodamine B assay", "assay_type": "functional", "settings": "OVCAR-8, 48 h, read-out: Activity"}, "MDA-MB-435 [2]": {"test_system": "MDA-MB-435", "assay": "Growth inhibition of human MDA-MB-435 cells assessed as growth inhibition at 10 uM after 48 hrs by sulforhodamine B assay", "assay_type": "functional, cell-based"}, "Malme-3M [3]": {"test_system": "Malme-3M", "assay": "Growth inhibition of human MALME-3M cells assessed as growth inhibition at 10 uM after 48 hrs by sulforhodamine B assay", "assay_type": "functional", "settings": "read-out: GI"}, "SNB-19": {"test_system": "SNB-19", "assay": "Growth inhibition of human SNB19 cells assessed as growth inhibition at 10 uM after 48 hrs by sulforhodamine B assay", "assay_type": "functional", "settings": "SNB-19, 48 h, read-out: GI"}, "HOP-92 [4]": {"test_system": "HOP-92", "assay": "Growth inhibition of human HOP92 cells assessed as growth inhibition at 10 uM after 48 hrs by sulforhodamine B assay", "assay_type": "functional", "settings": "HOP-92, 48 h, read-out: GI"}, "SW-620": {"test_system": "SW-620", "assay": "Growth inhibition of human SW620 cells assessed as cell growth at 10 '-6 M after 48 hrs by sulforhodamine B assay", "assay_type": "functional", "settings": "SW-620, 48 h, read-out: Activity"}, "HCT-15 [5]": {"test_system": "HCT-15", "assay": "Growth inhibition of human HCT15 cells assessed as cell growth at 10 '-7 M after 48 hrs by sulforhodamine B assay", "assay_type": "functional", "settings": "HCT-15, 48 h, read-out: Activity"}, "SK-MEL-5": {"test_system": "SK-MEL-5", "assay": "Growth inhibition of human SK-MEL-5 cells assessed as cell growth at 10 '-4 M after 48 hrs by sulforhodamine B assay", "assay_type": "functional", "settings": "SK-MEL-5, 48 h, read-out: Activity"}, "MDA-MB-435 [6]": {"test_system": "MDA-MB-435", "assay": "Growth inhibition of human MDA-MB-435 cells assessed as cell growth at 10 '-4 M after 48 hrs by sulforhodamine B assay", "assay_type": "functional", "settings": "MDA-MB-435, 48 h, read-out: Activity"}, "A549": {"test_system": "A549", "assay": "Growth inhibition of human A549 cells assessed as cell growth at 10 '-8 M after 48 hrs by sulforhodamine B assay", "assay_type": "functional", "settings": "A549, 48 h, read-out: Activity", "outline": "(§1)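 Percent growth at each of the five concentrations of the 48 h continuous-exposure NCI SRB screen. Drug stocks were in DMSO at 400× the top final concentration and diluted in medium with gentamicin. Growth was calculated as [(Ti-Tz)/(C-Tz)]×100 when Ti ≥ Tz, or [(Ti-Tz)/Tz]×100 when Ti < Tz. Tz plates were fixed at drug addition; untreated wells served as control. Absorbance was read at 515 nm.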"}, "BT-549": {"test_system": "BT-549", "assay": "Growth inhibition of human BT549 cells after 48 hrs by sulforhodamine B assay", "assay_type": "functional", "settings": "BT-549, 48 h", "outline": "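NCI 60-cell-line five-dose screen at 0.01, 0.1, 1, 10 and 100 µM final. Cells were plated at 5,000–40,000/well and grown 24 h at 37 °C, 5% CO2, then exposed to drug continuously for 48 h. Adherent cells were fixed with cold TCA (10% final) and stained with SRB; absorbance read at 515 nm. GI50 is the concentration where [(Ti-Tz)/(C-Tz)]×100 = 50, with Tz plates fixed at drug addition.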"}, "K562": {"test_system": "K562", "assay": "Growth inhibition of human K562 cells assessed as cell growth at 10 '-4 M after 48 hrs by sulforhodamine B assay", "assay_type": "functional", "settings": "K562, 48 h, read-out: Activity"}, "ACHN [7]": {"test_system": "ACHN", "assay": "Growth inhibition of human ACHN cells assessed as cell growth at 10 '-5 M after 48 hrs by sulforhodamine B assay", "assay_type": "functional", "settings": "read-out: Activity", "outline": "as §1"}, "IGROV-1": {"test_system": "IGROV-1", "assay": "Growth inhibition of human IGROV1 cells after 48 hrs by sulforhodamine B assay", "assay_type": "functional", "settings": "IGROV-1, 48 h", "outline": "(§2)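 NCI 60-cell-line five-dose screen. Cells were plated at 5,000–40,000/well by doubling time and grown 24 h at 37 °C, 5% CO2. Time-zero plates were TCA-fixed. Drug from DMSO stock was tested at 0.01, 0.1, 1, 10 and 100 µM final for 48 h continuous exposure. Read-out was SRB at 515 nm. GI50 is the concentration giving 50% reduction in net protein increase versus untreated control.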"}, "HCT-15 [8]": {"test_system": "HCT-15", "assay": "Growth inhibition of human HCT15 cells after 48 hrs by sulforhodamine B assay", "assay_type": "functional", "settings": "HCT-15, 48 h", "outline": "as §2"}, "NCI-H460": {"test_system": "NCI-H460", "assay": "Growth inhibition of human NCI-H460 cells assessed as cell growth at 10 '-7 M after 48 hrs by sulforhodamine B assay", "assay_type": "functional", "settings": "NCI-H460, 48 h, read-out: Activity"}, "HOP-92 [9]": {"test_system": "HOP-92", "assay": "Growth inhibition of human HOP92 cells assessed as cell growth at 10 '-7 M after 48 hrs by sulforhodamine B assay", "assay_type": "functional", "settings": "HOP-92, 48 h, read-out: Activity"}, "SR": {"test_system": "SR", "assay": "Growth inhibition of human SR cells assessed as cell growth at 10 '-7 M after 48 hrs by sulforhodamine B assay", "assay_type": "functional", "settings": "read-out: Activity"}, "MDA-MB-231": {"test_system": "MDA-MB-231", "assay": "Growth inhibition of human MDA-MB-231 cells assessed as cell growth at 10 '-8 M after 48 hrs by sulforhodamine B assay", "assay_type": "functional", "settings": "MDA-MB-231, 48 h, read-out: Activity"}, "ACHN [10]": {"test_system": "ACHN", "assay": "Growth inhibition of human ACHN cells assessed as cell growth at 10 '-8 M after 48 hrs by sulforhodamine B assay", "assay_type": "functional", "settings": "read-out: Activity", "outline": "as §1"}, "A498": {"test_system": "A498", "assay": "Growth inhibition of human A498 cells assessed as cell growth at 10 '-8 M after 48 hrs by sulforhodamine B assay", "assay_type": "functional", "settings": "A498, 48 h, read-out: Activity", "outline": "as §1"}, "M14": {"test_system": "M14", "assay": "Growth inhibition of human M14 cells assessed as cell growth at 10 '-5 M after 48 hrs by sulforhodamine B assay", "assay_type": "functional", "settings": "M14, 48 h, read-out: Activity"}, "Malme-3M [11]": {"test_system": "Malme-3M", "assay": "Growth inhibition of human MALME-3M cells assessed as cell growth at 10 '-5 M after 48 hrs by sulforhodamine B assay", "assay_type": "functional", "settings": "read-out: Activity"}, "[12]": {"assay": "Growth inhibition of human HCC2998 cells assessed as cell growth at 10 '-8 M after 48 hrs by sulforhodamine B assay", "assay_type": "functional", "settings": "HCC 2998, 48 h, read-out: Activity"}, "[13]": {"settings": "read-out: LD50 (the source's name)"}}, "note": "The source made the active and inactive calls. The rule behind the calls is not given here."}
{"smiles": "Cc1cc(=O)oc2cc(OCCn3c(C)nn(-c4ccc(Cl)cc4)c3=O)ccc12", "values": [{"measurement": "growth at 10 µM", "setting": "HOP-92 [1]", "result": 55, "unit": "%"}, {"measurement": "growth at 10 µM", "setting": "HL-60(TB)", "result": -1, "unit": "%"}, {"measurement": "growth at 1 µM", "setting": "MCF7", "result": 77, "unit": "%"}, {"measurement": "growth at 1 µM", "setting": "DU-145", "result": 96, "unit": "%"}, {"measurement": "growth at 1 µM", "setting": "OVCAR-8", "result": 97, "unit": "%"}, {"measurement": "growth inhibition (GI)", "setting": "MDA-MB-435 [2]", "result": "Active"}, {"measurement": "inhibition of growth at 10 µM", "setting": "Malme-3M [3]", "result": 67.1, "unit": "%"}, {"measurement": "inhibition of growth at 10 µM", "setting": "SNB-19", "result": 45.5, "unit": "%"}, {"measurement": "inhibition of growth at 10 µM", "setting": "HOP-92 [4]", "result": 52.6, "unit": "%"}, {"measurement": "growth at 1 µM", "setting": "SW-620", "result": 68, "unit": "%"}, {"measurement": "growth at 0.1 µM", "setting": "HCT-15 [5]", "result": 95, "unit": "%"}, {"measurement": "growth at 100 µM", "setting": "SK-MEL-5", "result": 4, "unit": "%"}, {"measurement": "growth at 100 µM", "setting": "MDA-MB-435 [6]", "result": -26, "unit": "%"}, {"measurement": "growth at 0.01 µM", "setting": "A549", "result": 97, "unit": "%"}, {"measurement": "GI50", "setting": "BT-549", "result": 1650, "unit": "nM"}, {"measurement": "TGI", "setting": "BT-549", "result": 9940, "unit": "nM"}, {"measurement": "CC50", "setting": "BT-549; [13]", "result": "> 1000", "unit": "nM"}, {"measurement": "growth at 100 µM", "setting": "K562", "result": 12, "unit": "%"}, {"measurement": "growth at 10 µM", "setting": "ACHN [7]", "result": 35, "unit": "%"}, {"measurement": "GI50", "setting": "IGROV-1", "result": 3500, "unit": "nM"}, {"measurement": "TGI", "setting": "IGROV-1", "result": "> 1000", "unit": "nM"}, {"measurement": "GI50", "setting": "HCT-15 [8]", "result": 3200, "unit": "nM"}, {"measurement": "TGI", "setting": "HCT-15 [8]", "result": "> 1000", "unit": "nM"}, {"measurement": "CC50", "setting": "HCT-15 [8]; [13]", "result": "> 1000", "unit": "nM"}, {"measurement": "growth at 0.1 µM", "setting": "NCI-H460", "result": 99, "unit": "%"}, {"measurement": "growth at 0.1 µM", "setting": "HOP-92 [9]", "result": 83, "unit": "%"}, {"measurement": "growth at 0.1 µM", "setting": "SR", "result": 99, "unit": "%"}, {"measurement": "growth at 0.01 µM", "setting": "MDA-MB-231", "result": 96, "unit": "%"}, {"measurement": "growth at 0.01 µM", "setting": "ACHN [10]", "result": 111, "unit": "%"}, {"measurement": "growth at 0.01 µM", "setting": "A498", "result": 81, "unit": "%"}, {"measurement": "growth at 10 µM", "setting": "M14", "result": 22, "unit": "%"}, {"measurement": "growth at 10 µM", "setting": "Malme-3M [11]", "result": 28, "unit": "%"}, {"measurement": "growth at 0.01 µM", "setting": "[12]", "result": 95, "unit": "%"}]}
